# Columns and labels:
# Assay type in all cases: functional
# Mus musculus [1] = assay: Number of survivors on 60th day at dose 20 mg/kg/day in 10 mice implanted with P388 leukemia cell line; 0/10
# Mus musculus [2] = assay: Percent increase in life span of DBA2 mice after inoculation with L1210 leukemia intravenously at a dose of 40 mg/kg per day; details: route intravenous
# Mus musculus [3] = assay: Percent increase in life span of DBA2 mice after inoculation with L1210 leukemia intravenously at a dose of 45 mg/kg per day; details: route intravenous
# Procedure, shortened: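 Female DBA2 mice inoculated iv on day 0 with 10^4 L1210 cells; drugs given iv as sulfate salts in physiological saline, mostly once on day 1. %ILS from all deaths and survivors as (T/C × 100) − 100; survivors scored on days 30 and 60.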
# Mus musculus [4] = assay: Number of survivors on 60th day at dose 50 mg/kg/day in 9 mice implanted with P388 leukemia cell line; 0/9
# Mus musculus [5] = assay: Number of survivors of DBA2 mice on 30th day after inoculation with L1210 leukemia cell line intravenously at a dose of 40 mg/kg/day; 0/10; details: route intravenous
# Mus musculus [6] = assay: Number of survivors of DBA2 mice on 30th day after inoculation with L1210 leukemia cell line intravenously at a dose of 45 mg/kg/day; 0/10; details: route intravenous
# Mus musculus [7] = assay: Percent increase in life span at dose 20 mg/kg/day in 10 mice implanted with P388 leukemia cell line
# Procedure, shortened: (§1)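 Female DBA2 mice inoculated iv on day 0 with 10^4 P388 cells; single iv treatment on day 1 with drug as sulfate salt in physiological saline. Survival followed; %ILS from all deaths and survivors as (T/C × 100) − 100, maximal MST 30 days; survivors counted on days 30 and 60. Most experiments confirmed three times.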
# Mus musculus [8] = assay: Percent increase in life span at dose 30 mg/kg/day in 10 mice implanted with P388 leukemia cell line; procedure, shortened: as §1
# Mus musculus [9] = assay: Percent increase in life span at dose 40 mg/kg/day in 10 mice implanted with P388 leukemia cell line; procedure, shortened: as §1
# Mus musculus [10] = assay: Percent increase in life span at dose 45 mg/kg/day in 10 mice implanted with P388 leukemia cell line
# Mus musculus [11] = assay: Number of survivors on 60th day at dose 30 mg/kg/day in 10 mice implanted with P388 leukemia cell line; 0/10
# Mus musculus [12] = assay: Number of survivors on 60th day at dose 40 mg/kg/day in 10 mice implanted with P388 leukemia cell line; 0/10
# Mus musculus [13] = assay: Number of survivors on 60th day at dose 45 mg/kg/day in 10 mice implanted with P388 leukemia cell line; 0/10
# Mus musculus [14] = assay: Number of survivors on 30th day at dose 20 mg/kg/day in 10 mice implanted with P388 leukemia cell line; 0/10
# Mus musculus [15] = assay: Number of survivors on 30th day at dose 40 mg/kg/day in 10 mice implanted with P388 leukemia cell line; 0/10
# Mus musculus [16] = assay: Number of survivors on 30th day at dose 45 mg/kg/day in 10 mice implanted with P388 leukemia cell line; 2/10
# Mus musculus [17] = assay: Number of survivors of DBA2 mice on 60th day after inoculation with L1210 leukemia cell line intravenously at a dose of 40 mg/kg/day; 0/10; details: route intravenous
# Mus musculus [18] = assay: Number of survivors of DBA2 mice on 60th day after inoculation with L1210 leukemia cell line intravenously at a dose of 45 mg/kg/day; 0/10; details: route intravenous
# Mus musculus [19] = assay: Number of survivors on 30th day at dose 50 mg/kg/day in 9 mice implanted with P388 leukemia cell line; 0/9
# Mus musculus [20] = assay: Percent increase in life span at dose 50 mg/kg/day in 10 mice implanted with P388 leukemia cell line; procedure, shortened: as §1
# Mus musculus [21] = assay: Number of survivors on 30th day at dose 30 mg/kg/day in 10 mice implanted with P388 leukemia cell line; 1/10
# Mus musculus [22] = assay: Number of survivors on 60th day at dose 50 mg/kg/day in 10 mice implanted with P388 leukemia cell line; 0/10
# Mus musculus [23] = assay: Number of survivors on 30th day at dose 50 mg/kg/day in 10 mice implanted with P388 leukemia cell line; 0/10
# Mus musculus [24] = assay: Number of survivors on 60th day at dose 10 mg/kg/day in 10 mice implanted with P388 leukemia cell line; 0/10
# Mus musculus [25] = assay: Number of survivors on 30th day at dose 10 mg/kg/day in 10 mice implanted with P388 leukemia cell line; 0/10
smiles,measurement,setting,value
CCOC(=O)[C@@H](Cc1c[nH]c2ccccc12)NC(=O)[C@@]1(O)[C@H](O)[C@]2(CC)C=CCN3CC[C@@]4(c5cc([C@@]6(C(=O)OC)C[C@H]7C[N@](CCc8c6[nH]c6ccccc86)C[C@](O)(CC)C7)c(OC)cc5N(C)[C@@]14C)[C@@H]32,Survivors,Mus musculus [1],0
same,ILS at 40 mg/kg/day,Mus musculus [2],21.8%
same,ILS at 45 mg/kg/day,Mus musculus [3],34.6%
same,Survivors,Mus musculus [4],0
same,Survivors,Mus musculus [5],0
same,Survivors,Mus musculus [6],0
same,ILS at 20 mg/kg/day,Mus musculus [7],18.7%
same,ILS at 30 mg/kg/day,Mus musculus [8],41.4%
same,ILS at 40 mg/kg/day,Mus musculus [9],53.8%
same,ILS at 45 mg/kg/day,Mus musculus [10],85%
same,Survivors,Mus musculus [11],0
same,Survivors,Mus musculus [12],0
same,Survivors,Mus musculus [13],0
same,Survivors,Mus musculus [14],0
same,Survivors,Mus musculus [15],0
same,Survivors,Mus musculus [16],2
same,Survivors,Mus musculus [17],0
same,Survivors,Mus musculus [18],0
same,Survivors,Mus musculus [19],0
same,ILS at 50 mg/kg/day,Mus musculus [20],59%
same,Survivors,Mus musculus [21],1
CCOC(=O)[C@H](CCC(=O)O)NC(=O)[C@@]1(O)[C@H](O)[C@]2(CC)C=CCN3CC[C@@]4(c5cc([C@@]6(C(=O)OC)C[C@H]7C[N@](CCc8c6[nH]c6ccccc86)C[C@](O)(CC)C7)c(OC)cc5N(C)[C@@]14C)[C@@H]32,Survivors,Mus musculus [1],0
same,ILS at 20 mg/kg/day,Mus musculus [7],10%
same,Survivors,Mus musculus [22],0
same,ILS at 40 mg/kg/day,Mus musculus [9],34.5%
same,Survivors,Mus musculus [12],0
same,Survivors,Mus musculus [14],0
same,Survivors,Mus musculus [15],0
same,Survivors,Mus musculus [23],0
same,Survivors,Mus musculus [24],0
same,Survivors,Mus musculus [25],0
same,ILS at 50 mg/kg/day,Mus musculus [20],2.8%

# — ChEMBL document CHEMBL1122917, “Vinblastin-23-oyl amino acid derivatives: chemistry, physicochemical data, toxicity, and antitumor activities against P388 and L1210 leukemias” (J Med Chem, 1985)
